ChEMBL document CHEMBL2331550, “Design, synthesis and structure-activity relationship of novel tricyclic benzimidazolone derivatives as potent 18 kDa translocator protein (TSPO) ligands” (Bioorg Med Chem, 2013)
Values after ≈ are worked out from the molar mass of the structure shown.

Legend:
[1] = target: Translocator protein (Rattus norvegicus) (UniProt P16257); assay: Displacement of [3H]PK11195 from TSPO in Sprague-Dawley rat kidney mitochondria at 100 nM after 1 hr by liquid scintillation counting analysis
[2] = Metabolic stability in rat liver S9 fraction assessed as compound remaining at 1 uM after 30 mins; type: ADME, subcellular; conditions: read-out: Stability
Translocator protein = Translocator protein (Rattus norvegicus, UniProt P16257); assay: Displacement of [3H]PK11195 from TSPO in Sprague-Dawley rat kidney mitochondria after 1 hr by liquid scintillation counting analysis
Rattus norvegicus = species on record: Rattus norvegicus; assay: Displacement of [3H]flumazenil from CBR in Sprague-Dawley rat cerebral cortex membrane at 10 uM after 1 hr by liquid scintillation counting analysis; type: tissue-based
In short: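 Male SD rat cerebral cortex was homogenised in potassium phosphate buffer (200 mM KCl, 20 mM KOH, 20 mM KH2PO4, pH 7.4) and washed at 32,500×g. Membranes were incubated with 1.0 nM [3H]-flumazenil (final) and 10 µM test compound for 1 h at 25 °C, then GF/B-filtered and counted by scintillation. Nonspecific binding was taken with […]. Percent inhibition of specific binding was measured in duplicate.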

[3] = Aqueous solubility of the compound at pH 7.4; type: physicochemical
[4] = Aqueous solubility of the compound at pH 2.5; type: physicochemical
[5] = Metabolic stability in rat liver S9 fraction assessed as compound remaining at 10 uM after 30 mins; type: ADME, subcellular; conditions: read-out: Stability

Sequence of Translocator protein (P16257 whole entry, looked up): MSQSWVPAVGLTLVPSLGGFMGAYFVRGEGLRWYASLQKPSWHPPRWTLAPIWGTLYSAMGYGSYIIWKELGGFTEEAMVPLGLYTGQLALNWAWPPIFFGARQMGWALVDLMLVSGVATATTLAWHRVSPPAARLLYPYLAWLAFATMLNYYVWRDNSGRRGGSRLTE
Sequence of Translocator protein (Rattus norvegicus) (P16257 whole entry, looked up): as above

| Structure (SMILES) | remaining at 0.5 h, 1 µM [2] | Ki (Translocator protein) | inhibition (Rattus norvegicus) | also measured |
| --- | --- | --- | --- | --- |
| CN(C(=O)Cn1c(=O)n(C)c2ccc(-c3ccccc3)cc21)c1ccccc1 |  |  |  | inhibition [1]: 100% |
| O=C(Cn1c(=O)n2c3c(cc(-c4ccccc4)cc31)CCC2)Nc1ccccc1 | 62% | 33 nM | 27% |  |
| CN(C(=O)Cn1c(=O)n2c3c(cc(-c4ccncc4)cc31)CCC2)c1ccccc1 | 3% |  |  |  |
| CN(C(=O)Cn1c(=O)n2c3c(cc(Nc4cccnc4)cc31)CCC2)c1ccccc1 | 41% |  |  | solubility [3]: 4 µg/mL (≈ 9.67 µM); solubility [4]: > 1000 µg/mL |
| COc1cccc(N(C)C(=O)Cn2c(=O)n3c4c(cc(-c5ccccc5)cc42)CCC3)c1 | 0% | 0.28 nM | 6% |  |
| CN(C(=O)Cn1c(=O)n2c3c(cc(-c4ccccc4)cc31)CCC2)c1cccnc1 | 0% | 2.1 nM | 36% |  |
| CN(C(=O)Cn1c(=O)n2c3c(cc(-c4ccccc4)cc31)CCC2)c1ccc(Cl)cc1 | 0% | 0.13 nM | 4% |  |
| CN(C(=O)Cn1c(=O)n2c3c(cccc31)CCC2)c1ccccc1 |  |  |  | remaining at 0.5 h, 10 µM [5]: 0% |
| CN(C(=O)Cn1c(=O)n2c3c(cc(-c4ccccc4)cc31)CCC2)c1ccncc1 | 0% | 15 nM | 24% |  |
| CN(C(=O)Cn1c(=O)[nH]c2ccc(-c3ccccc3)cc21)c1ccccc1 |  |  |  | inhibition [1]: 86% |
| CN(C(=O)Cn1c(=O)n2c3c(cc(Br)cc31)CCC2)c1ccccc1 |  |  |  | remaining at 0.5 h, 10 µM [5]: 0% |
| COc1ccc(-c2cc3c4c(c2)n(CC(=O)N(C)c2ccccc2)c(=O)n4CCC3)cc1 |  |  |  | remaining at 0.5 h, 10 µM [5]: 2% |
| CN(C(=O)Cn1c(=O)n2c3c(cc(-c4ccc(C(F)(F)F)cc4)cc31)CCC2)c1ccccc1 | 0% |  |  |  |
| CN(C(=O)Cn1c(=O)n2c3c(cc(-c4cccnc4)cc31)CCC2)c1ccccc1 |  |  |  | remaining at 0.5 h, 10 µM [5]: 0% |
| CN(C(=O)Cn1c(=O)n2c3c(cc(-c4ccccc4)cc31)OCC2)c1ccccc1 | 1% | 0.21 nM | 68% |  |
| CN(Cc1ccccc1)C(=O)Cn1c(=O)n2c3c(cc(-c4ccccc4)cc31)CCC2 | 1% | 0.23 nM | 72% |  |

The next lines start with results.

| remaining at 0.5 h, 1 µM [2] | Ki (Translocator protein) | inhibition (Rattus norvegicus) | Structure (SMILES) | also measured |
| --- | --- | --- | --- | --- |
| 0% |  |  | CN(C(=O)Cn1c(=O)n2c3c(cc(-c4ccccn4)cc31)CCC2)c1ccccc1 |  |
| 0% | 0.44 nM | 3% | CN(C(=O)Cn1c(=O)n2c3c(cc(-c4ccccc4)cc31)CCC2)c1cccc(Cl)c1 |  |
| 1% |  |  | COc1cccc(-c2cc3c4c(c2)n(CC(=O)N(C)c2ccccc2)c(=O)n4CCC3)c1 |  |
| 1% | 1.7 nM | 11% | CCCN(CCC)C(=O)Cn1c(=O)n2c3c(cc(-c4ccccc4)cc31)CCC2 |  |
|  | 0.73 nM | 3% | COc1ccc(N(C)C(=O)Cn2c(=O)n3c4c(cc(-c5ccccc5)cc42)CCC3)cc1 | remaining at 0.5 h, 10 µM [5]: 0% |
| 1% | 0.32 nM | 30% | CN(C(=O)Cn1c(=O)n2c3c(cc(-c4ccccc4)cc31)CCCC2)c1ccccc1 |  |
| 0% |  |  | CN(C(=O)Cn1c(=O)n2c3c(cc(-c4cccc(C(F)(F)F)c4)cc31)CCC2)c1ccccc1 |  |
| 12% | 0.94 nM | 14% | CN(C(=O)Cn1c(=O)n2c3c(cc(-c4ccccc4)cc31)CCC2)c1ccccc1 |  |
| 0% | 2.5 nM | 34% | CN(C(=O)Cn1c(=O)n2c3c(cc(-c4ccccc4)cc31)CCC2)c1ccccn1 |  |
